Source: ChEMBL document CHEMBL2434915, “2-(2-Hydrazinyl)thiazole derivatives: design, synthesis and in vitro antimycobacterial studies” (Eur J Med Chem, 2013)
Converted amounts (≈) assume the structure as drawn.

How the values were obtained:
A549 = assay: Cytotoxicity against human A549 cells after 48 hrs by MTT assay; type: cell-based
Outline: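 A549 human lung carcinoma type II epithelial cells kept in RPMI-1640 with 5% FBS, penicillin/streptomycin and 2 mM L-glutamine at 37 °C, 5% CO2. Seeded at 3 × 10³ cells/well and left overnight. Exposed to compounds at various concentrations for 48 h. After a PBS wash, MTT (5 mg/ml) was added for 4 h at 37 °C. Formazan dissolved in DMSO, read at 540 nm. IC50 from survival plots; mean ±SE, n=5.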

[1] = test system: Mycobacterium tuberculosis; assay: Antimycobacterial activity against Mycobacterium tuberculosis H37Rv after 5 days by broth microdilution method; type: functional; conditions: 120 h
Outline: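 Twofold DMSO dilutions (final 100 to 0.19, units as printed unclear) in Middlebrook 7H9 with 0.2% glycerol, 0.05% Tween 80 and 10% ADC; inoculum 3-7 x 10⁵ CFU/ml; 37°C for 5 days. Resazurin/Tween 80 then added, 24 h more at 37°C; A575/A610 read. MIC = lowest concentration giving 80% inhibition versus medium-only (100%) and drug-free culture (0%) controls; isoniazid reference.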

Row | SMILES | IC50 (A549) [mg/L] | MIC [1] [µM]
1 | CCOC(=O)Cc1csc(N/N=C(\C)c2ccccn2)n1 | 200 (≈ 657 µM) | 200 (≈ 60.9 µg/mL)
2 | CC(=O)c1sc(N/N=C(\C)c2ccccn2)nc1C | 50 (≈ 182 µM) | 100 (≈ 27.4 µg/mL)
3 | CCOC(=O)c1sc(N/N=C/c2ccc(OC)c(O)c2)nc1C | – | > 200
4 | CCOC(=O)c1sc(N/N=C/c2ccccc2[N+](=O)[O-])nc1C | – | > 200
5 | CCOC(=O)Cc1csc(N/N=C(\C)c2cccnc2)n1 | – | 200 (≈ 60.9 µg/mL)
6 | CCOC(=O)c1sc(N/N=C/c2ccc(Cl)cc2)nc1C | – | > 200
7 | CCOC(=O)c1sc(N/N=C(\C)c2ccccn2)nc1C | 140 (≈ 460 µM) | 12.5 (≈ 3.8 µg/mL)
8 | CCOC(=O)c1sc(N/N=C/c2ccc([N+](=O)[O-])cc2)nc1C | – | 200 (≈ 66.9 µg/mL)
9 | CCOC(=O)c1sc(N/N=C/c2ccc(OC)c(OC)c2)nc1C | – | > 200
10 | CC(=O)c1sc(N/N=C/c2c[nH]c3ccccc23)nc1C | – | > 200
11 | CCOC(=O)c1sc(N/N=C/c2cccc(O)c2)nc1C | – | > 200
12 | CCOC(=O)c1sc(N/N=C/c2cc(OC)c(OC)c(OC)c2)nc1C | – | > 200
13 | CCOC(=O)c1sc(N/N=C/c2cccc(Br)c2)nc1C | – | > 200
14 | CCOC(=O)c1sc(N/N=C/c2ccc(O)cc2)nc1C | – | > 200
15 | CCOC(=O)c1sc(N/N=C/c2ccccc2Cl)nc1C | – | > 200
16 | CCOC(=O)c1sc(N/N=C/c2ccccc2O)nc1C | – | 25 (≈ 7.63 µg/mL)
17 | CCOC(=O)c1sc(N/N=C(\C)c2ccccc2)nc1C | 150 (≈ 494 µM) | > 200
18 | CCOC(=O)c1sc(N/N=C/c2ccc3c(c2)OCO3)nc1C | – | > 200
19 | NNC(=O)c1ccncc1 [ISONIAZID] | – | 0.45 (≈ 0.0617 µg/mL)

Row | SMILES | IC50 (A549) [mg/L] | MIC [1] [µM]
20 | CC(=O)c1sc(N/N=C/c2cccc3c2OCO3)nc1C | – | > 200
21 | CCOC(=O)c1sc(N/N=C/c2c[nH]c3ccccc23)nc1C | – | 200 (≈ 65.7 µg/mL)
22 | CCOC(=O)c1sc(N/N=C/c2ccc(OC)cc2)nc1C | – | > 200
23 | CCOC(=O)c1sc(N/N=C(\C)c2cccc(Cl)c2)nc1C | – | > 200
24 | COc1cc(/C=N/Nc2nc(C)c(C(C)=O)s2)cc(OC)c1OC | – | > 200
25 | CCOC(=O)c1sc(N/N=C(\C)c2cccs2)nc1C | – | 100 (≈ 30.9 µg/mL)
26 | CCOC(=O)c1sc(N/N=C/c2ccc(C)cc2)nc1C | – | > 200
27 | CCOC(=O)c1sc(N/N=C/c2ccccc2)nc1C | – | > 200
28 | CCOC(=O)c1sc(N/N=C/c2ccco2)nc1C | – | 200 (≈ 55.9 µg/mL)
29 | CCOC(=O)c1sc(N/N=C/c2ccc(Cl)cc2Cl)nc1C | – | > 200
30 | CCOC(=O)c1sc(N/N=C/c2ccc(O)c(OCC)c2)nc1C | – | > 200
31 | CCOC(=O)c1sc(N/N=C/c2ccc(O)c(OC)c2)nc1C | – | > 200
32 | CCOC(=O)c1sc(N/N=C(\C)c2cccnc2)nc1C | – | > 200
33 | CC(=O)c1sc(N/N=C(\C)c2cccs2)nc1C | – | 200 (≈ 55.9 µg/mL)
34 | CC(=O)c1sc(N/N=C/c2ccco2)nc1C | – | 200 (≈ 49.9 µg/mL)
35 | CCOC(=O)c1sc(N/N=C(\C)c2ccncc2)nc1C | – | 200 (≈ 60.9 µg/mL)
36 | CCOC(=O)c1sc(N/N=C(\C)c2ccc(F)cc2)nc1C | – | 200 (≈ 64.3 µg/mL)
37 | CCOC(=O)c1sc(N/N=C/c2ccc(N(C)C)cc2)nc1C | – | 200 (≈ 66.5 µg/mL)
38 | CC(=O)c1sc(N/N=C/c2ccc(Cl)cc2Cl)nc1C | – | > 200
